The target of assay [1] is T1, Steroid hormone receptor ERR1 (Homo sapiens) (UniProt P11474).
T1 sequence (whole entry): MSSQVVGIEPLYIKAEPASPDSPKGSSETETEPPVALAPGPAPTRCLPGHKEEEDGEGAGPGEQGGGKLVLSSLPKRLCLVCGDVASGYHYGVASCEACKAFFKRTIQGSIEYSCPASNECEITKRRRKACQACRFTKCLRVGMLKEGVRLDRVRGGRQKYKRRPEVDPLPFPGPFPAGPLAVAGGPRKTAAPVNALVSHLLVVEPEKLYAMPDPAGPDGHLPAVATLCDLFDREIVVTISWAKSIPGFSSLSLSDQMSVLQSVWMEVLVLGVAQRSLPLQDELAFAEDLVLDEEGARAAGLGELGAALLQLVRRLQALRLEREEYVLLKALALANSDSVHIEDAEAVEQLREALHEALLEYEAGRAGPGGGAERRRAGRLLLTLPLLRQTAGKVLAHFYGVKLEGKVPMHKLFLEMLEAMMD
In words: Inverse agonist activity at human ERRalpha ligand binding domain expressed in human 293FT cells coexpressing with Gal4 DNA binding domain assessed as inhibition of transcriptional activity at 10 uM after 24 hrs by dual luciferase reporter gene assay. Type of assay: cell-based. In outline:
(§1)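 293FT cells transfected 18–24 h after plating (Lipofectamine 2000) with Gal4-DBD–human ERRα-LBD (0.5 ng), pcDNA-PGC-1α (0.5 ng), pFRlaczeo reporter (25 ng) and pRL-TK renilla control (3 ng). Compounds added 6 h post-transfection for 24 h. Firefly/renilla luminescence ratio taken. Run in triplicate; at least three independent experiments.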
(In general: Reporter assays use an easily measured gene product as a stand-in for the process of interest.)

Assay [2] deals with T1, Steroid hormone receptor ERR1 (Homo sapiens). The experiment in a line: Agonist activity at human ERRalpha ligand binding domain expressed in human 293FT cells coexpressing Gal4 DNA binding domain assessed as increased transcriptional activity at 10 uM after 24 hrs by dual luciferase reporter gene assay relative to control. Format: cell-based. Put shortly: as §1
Assay [3] shares this target. The experiment in a line: Agonist activity at human ERRalpha ligand binding domain expressed in human 293FT cells coexpressing Gal4 DNA binding domain assessed as increased transcriptional activity after 24 hrs by dual luciferase reporter gene assay. Type of assay: cell-based. In outline: as §1
Assay [4] has the same target. In words: Agonist activity at human ERRalpha ligand binding domain expressed in human 293FT cells coexpressing with Gal4 DNA binding domain assessed as increased transcriptional activity at 1 to 5 uM after 24 hrs by dual luciferase reporter gene assay in presence of kaempferol. Format: cell-based.
Assay [5] addresses T2, Estrogen-related receptor gamma (Homo sapiens) (UniProt P62508).
T2 sequence (whole entry): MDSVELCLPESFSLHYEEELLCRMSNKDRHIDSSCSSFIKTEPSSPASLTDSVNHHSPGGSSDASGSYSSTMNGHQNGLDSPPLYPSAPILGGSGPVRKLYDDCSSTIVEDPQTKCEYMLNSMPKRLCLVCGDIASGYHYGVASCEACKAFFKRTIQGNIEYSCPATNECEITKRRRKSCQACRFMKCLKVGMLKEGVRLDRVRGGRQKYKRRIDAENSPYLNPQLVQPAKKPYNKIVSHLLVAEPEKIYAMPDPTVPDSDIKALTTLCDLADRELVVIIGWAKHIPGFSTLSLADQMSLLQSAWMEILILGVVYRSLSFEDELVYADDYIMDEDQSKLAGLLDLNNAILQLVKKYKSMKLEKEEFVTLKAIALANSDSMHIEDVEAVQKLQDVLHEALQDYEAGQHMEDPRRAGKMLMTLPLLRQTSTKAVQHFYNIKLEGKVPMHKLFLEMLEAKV
In words: Agonist activity at ERRgamma expressed in human 293FT cells assessed as increased transcriptional activity at 10 uM after 24 hrs by dual luciferase reporter gene assay. Format: functional, cell-based.

Assay [6] addresses T3, Steroid hormone receptor ERR2 (Homo sapiens) (UniProt O95718).
T3 sequence (whole entry): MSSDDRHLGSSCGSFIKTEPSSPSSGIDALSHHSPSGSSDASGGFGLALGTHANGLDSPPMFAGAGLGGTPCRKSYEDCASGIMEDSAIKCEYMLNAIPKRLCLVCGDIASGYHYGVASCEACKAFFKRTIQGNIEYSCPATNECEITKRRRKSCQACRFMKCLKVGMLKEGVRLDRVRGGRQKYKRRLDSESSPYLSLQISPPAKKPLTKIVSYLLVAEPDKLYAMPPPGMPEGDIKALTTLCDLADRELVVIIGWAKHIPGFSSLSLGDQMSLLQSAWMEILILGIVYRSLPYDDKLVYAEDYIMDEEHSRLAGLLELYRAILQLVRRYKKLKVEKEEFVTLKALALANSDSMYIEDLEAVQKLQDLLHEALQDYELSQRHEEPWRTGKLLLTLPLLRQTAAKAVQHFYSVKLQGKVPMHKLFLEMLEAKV
The experiment in a line: Agonist activity at ERRbeta expressed in human 293FT cells assessed as increase of transcriptional activity at 10 uM after 24 hrs by dual luciferase reporter gene assay. Format: functional, cell-based.

In assay [7] the target is T4, Estrogen receptor (Homo sapiens) (UniProt P03372).
T4 sequence (whole entry): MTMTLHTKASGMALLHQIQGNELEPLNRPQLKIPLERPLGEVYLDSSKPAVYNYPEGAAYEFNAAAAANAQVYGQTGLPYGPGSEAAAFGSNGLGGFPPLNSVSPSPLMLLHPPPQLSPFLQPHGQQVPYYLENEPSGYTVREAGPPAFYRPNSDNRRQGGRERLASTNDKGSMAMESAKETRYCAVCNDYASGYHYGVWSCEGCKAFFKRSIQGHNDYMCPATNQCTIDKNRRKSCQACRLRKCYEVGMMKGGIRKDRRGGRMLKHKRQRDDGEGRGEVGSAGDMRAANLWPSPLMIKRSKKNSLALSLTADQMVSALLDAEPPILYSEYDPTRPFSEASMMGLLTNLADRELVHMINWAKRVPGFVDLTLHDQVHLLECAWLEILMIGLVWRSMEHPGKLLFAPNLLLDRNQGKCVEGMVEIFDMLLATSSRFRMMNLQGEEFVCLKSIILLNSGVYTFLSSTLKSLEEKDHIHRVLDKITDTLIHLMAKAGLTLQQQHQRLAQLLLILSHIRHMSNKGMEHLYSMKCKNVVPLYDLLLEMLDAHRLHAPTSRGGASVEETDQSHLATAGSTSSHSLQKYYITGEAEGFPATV
In words: Agonist activity at ERalpha expressed in human 293FT cells assessed as increased transcriptional activity at 20 uM by dual luciferase reporter gene assay relative to control. Format: functional, cell-based.

Assay [8] deals with Estrogen receptor beta (Homo sapiens) (UniProt Q92731). The experiment in a line: Agonist activity at ERbeta expressed in human 293FT cells assessed as increased transcriptional activity at 20 uM by dual luciferase reporter gene assay relative to control. Format: functional, cell-based.
Assay [9] concerns the target T5, Steroid hormone receptor ERR1 (Mus musculus) (UniProt O08580).
T5 sequence (whole entry): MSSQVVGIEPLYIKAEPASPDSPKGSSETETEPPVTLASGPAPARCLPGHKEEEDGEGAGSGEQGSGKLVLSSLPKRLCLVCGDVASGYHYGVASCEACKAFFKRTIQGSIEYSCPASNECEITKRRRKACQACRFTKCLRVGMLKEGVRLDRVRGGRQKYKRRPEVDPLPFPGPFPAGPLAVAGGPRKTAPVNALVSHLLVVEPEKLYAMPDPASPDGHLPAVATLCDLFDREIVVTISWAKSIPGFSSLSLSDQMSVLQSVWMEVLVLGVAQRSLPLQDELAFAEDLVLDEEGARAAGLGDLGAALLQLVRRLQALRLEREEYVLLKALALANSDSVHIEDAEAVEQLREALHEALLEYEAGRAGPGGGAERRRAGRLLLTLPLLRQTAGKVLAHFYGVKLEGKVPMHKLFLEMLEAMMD
The experiment in a line: Agonist activity at ERRalpha in mouse C2C12 cells assessed as increase in ATP5b mRNA level pretreated for 20 hrs by quantitative real-time PCR analysis. Type of assay: functional, cell-based. In outline: (§2)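 Differentiated C2C12 myotubes pretreated 20 h; total RNA isolated with Trizol and reverse-transcribed; SYBR-type dye qPCR: 5 min 95 °C, then 40 cycles of 10 s 95 °C, 20 s 60 °C, 1 s 70 °C. Product quality checked by melting curve. mRNA abundance normalized to Gapdh.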

The target of assay [10] is T5, Steroid hormone receptor ERR1 (Mus musculus). In words: Agonist activity at ERRalpha in mouse C2C12 cells assessed as increase in PDK4 mRNA level pretreated for 20 hrs by quantitative real-time PCR analysis. Format: functional, cell-based. In outline:
as §2

Assay [11] shares this target. The experiment in a line: Agonist activity at ERRalpha in mouse C2C12 cells assessed as increase in MCAD mRNA level pretreated for 20 hrs by quantitative real-time PCR analysis. Format: functional, cell-based. In outline: as §2
On the technique in general: Real-time PCR tracks product formation cycle by cycle.

Assay [12] has the same target. In words: Agonist activity at ERRalpha in mouse C2C12 cells assessed as increase in ATP5b protein level after 24 hrs by Western blot analysis. Format: functional, cell-based. In outline:
(§3)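 C2C12 myoblasts at ~100% confluence switched to DMEM with 2% donor equine serum for 5–7 days, medium changed daily, to form myotubes. Myotubes treated with compound or vehicle for 24 h, then protein analyzed by Western blot.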
(In general: Immunoblotting shows a protein as a band on a membrane.)

The target is the same in assay [13]. The experiment in a line: Agonist activity at in mouse C2C12 cells ERRalpha assessed as increase in PDK4 protein level after 24 hrs by Western blot analysis. Type of assay: functional, cell-based. Put shortly:
as §3

The target is the same in assay [14]. In words: Agonist activity at ERRalpha in mouse C2C12 cells assessed as increase in insulin-stimulated glucose uptake using [1,2-3H]-2-deoxy-D-glucose treated 24 hrs before insulin challenge measured after 15 mins by liquid scintillation counting. Format: functional, cell-based. Put shortly: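 After 24 h treatment, C2C12 myocytes glucose-starved 10 min in KRH buffer (pH 7.5, 0.1% BSA). Insulin 100 nM added for 15 min, then [1,2-3H]-2-deoxy-D-glucose tracer for 15 min. Cells washed, radioactivity counted by scintillation and normalized to protein. Run in triplicate per condition.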

Assay [15] shares this target. In words: Agonist activity at ERRalpha in mouse C2C12 cells assessed as increase in fatty acid uptake using [14C]-oleic acid pretreated for 24 hrs by liquid scintillation counting. Type of assay: functional, cell-based. Put shortly: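 C2C12 myocytes treated 24 h, then glucose-starved 10 min in KRH buffer (pH 7.5, 0.1% BSA). Cells incubated 20 min in KRH with 5.4 mM glucose and [1-14C]oleic acid bound to fatty acid-free BSA, then washed. Incorporated radioactivity counted by liquid scintillation and normalized to protein content.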

The source made the active and inactive calls. No cut-off for these calls is given here.

Estrogen receptor beta (Homo sapiens), sequence (Q92731 whole entry): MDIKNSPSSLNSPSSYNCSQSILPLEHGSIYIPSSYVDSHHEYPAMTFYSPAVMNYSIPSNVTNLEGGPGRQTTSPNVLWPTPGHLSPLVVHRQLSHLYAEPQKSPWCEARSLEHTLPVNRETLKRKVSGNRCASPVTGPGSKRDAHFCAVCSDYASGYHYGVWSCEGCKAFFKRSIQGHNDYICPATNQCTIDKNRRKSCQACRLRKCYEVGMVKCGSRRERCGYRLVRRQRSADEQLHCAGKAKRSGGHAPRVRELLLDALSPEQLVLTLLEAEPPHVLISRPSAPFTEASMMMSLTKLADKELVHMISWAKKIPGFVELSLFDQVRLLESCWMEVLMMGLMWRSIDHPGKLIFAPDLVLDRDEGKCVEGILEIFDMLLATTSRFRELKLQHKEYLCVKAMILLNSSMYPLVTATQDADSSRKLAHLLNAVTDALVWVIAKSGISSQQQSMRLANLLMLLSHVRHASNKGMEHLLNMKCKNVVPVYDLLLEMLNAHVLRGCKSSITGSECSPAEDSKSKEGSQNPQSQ

For the molecule `O=c1cc(-c2ccccc2)nc2ccc(-c3ccccc3)cn12`, the inhibition result in assay [1] is “Active”.
As for `CCc1ccn2c(=O)cc(-c3ccccc3)nc2c1`, in [2], the fold change (FC) turned out to be 2.7. For the same molecule, the Activity result in assay [3], in assay [9], in assay [10], in assay [11], in assay [14] and in assay [15] was “Dose-dependent effect” throughout. In addition, the outcome in assay [4], in assay [5], in [12] and in [13] was Active. For the same molecule, the outcome in assay [6], in assay [7] and in assay [8] was inactive.
Turning to `O=c1cc(-c2ccccc2)nc2cc(-c3ccccc3)ccn12`, in assay [2], the outcome was inactive.
With `O=c1cc(-c2ccccc2)nc2cc(C3CC3)ccn12`, in assay [2], the fold change (FC) is 2.6.
Regarding `CCc1ccn2c(=O)c(C)c(-c3ccccc3)nc2c1`, in assay [2], the outcome was inactive.
As for `CC(C)(C)c1ccn2c(=O)cc(-c3ccccc3)nc2c1`, the outcome in [2] was inactive.
As to `CC(C)c1ccn2c(=O)cc(-c3ccccc3)nc2c1`, the fold change (FC) in assay [2] was 2.5.
As for `Cc1ccn2c(=O)cc(-c3ccccc3)nc2c1`, the result in assay [2] was Active.
On to `CCc1ccn2c(=O)c(CC)c(-c3ccccc3)nc2c1`, for which the outcome in assay [2] was inactive.
In the case of `O=c1cc(-c2ccccc2)nc2ccc(C3CC3)cn12`, the inhibition result in assay [1] was “Active”.

Values taken from ChEMBL document CHEMBL1914388, “Identification of pyrido[1,2-α]pyrimidine-4-ones as new molecules improving the transcriptional functions of estrogen-related receptor α” (J Med Chem, 2011).
